Source: ChEMBL document CHEMBL1250501, “Anti-tubercular agents. Part 5: synthesis and biological evaluation of benzothiadiazine 1,1-dioxide based congeners” (Eur J Med Chem, 2010)
Calls of active or inactive are those of the source. No cut-off for these calls is given here.

Columns and labels:
Assay type in all cases: functional
Klebsiella pneumoniae [1] = assay: Antibacterial activity against Klebsiella pneumoniae at 100 ug/ml after 18 hrs by cup plate method; details: read-out: DIZ
Procedure, shortened: (§1)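 Agar well diffusion on Mueller-Hinton agar. Inoculum was adjusted to a 0.5 McFarland standard (about […] × 10⁸ CFU/mL) and swabbed over the plate three times, rotating about 60° each time, then the rim was swabbed. Compounds in DMSO went into duplicate 6 mm wells. Plates were incubated at 37 °C for 18 h and inhibition zone diameter read to the nearest mm. DMSO negative control; streptomycin and ciprofloxacin positive controls.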

Staphylococcus aureus [2] = assay: Antibacterial activity against Staphylococcus aureus at 50 ug/ml after 18 hrs by cup plate method; details: for zone of inhibition at 50 µg/mL: read-out: DIZ; procedure, shortened: as §1
Bacillus subtilis [3] = assay: Antibacterial activity against Bacillus subtilis at 50 ug/ml after 18 hrs by cup plate method; procedure, shortened: as §1
[4] = tested on: Staphylococcus epidermidis; assay: Antibacterial activity against Staphylococcus epidermidis at 50 ug/ml after 18 hrs by cup plate method; details: for zone of inhibition at 50 µg/mL: read-out: DIZ; procedure, shortened: as §1
Candida albicans [5] = assay: Antifungal activity against Candida albicans MTCC 227 at 50 ug/ml after 48 hrs by cup plate method
Procedure, shortened: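 Agar well (cup plate) diffusion on potato dextrose agar 39 g/L. Compounds dissolved in DMSO and loaded into 6 mm wells. Incubated at 28 ± 2 °C for 48 h. Inhibition zone diameter measured to the nearest millimetre, three replicates per treatment. DMSO solvent as negative control, amphotericin B as positive control.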

Candida albicans [6] = assay: Antifungal activity against Candida albicans MTCC 227 at 100 ug/ml after 48 hrs by cup plate method; details: MTCC 227, 48 h, read-out: IZ
Procedure, shortened: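 Agar well (cup plate) diffusion on potato dextrose agar 39 g/L, with compounds dissolved in DMSO. Plates were incubated at 28 ± 2 °C for 48 h and inhibition zones measured to the nearest mm. Three replicates per treatment. Amphotericin B positive control; solvent control included.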

Pseudomonas aeruginosa [7] = assay: Antibacterial activity against Pseudomonas aeruginosa at 100 ug/ml after 18 hrs by cup plate method; details: read-out: DIZ; procedure, shortened: as §1
Staphylococcus aureus [8] = assay: Antibacterial activity against Staphylococcus aureus at 100 ug/ml after 18 hrs by cup plate method; details: read-out: DIZ; procedure, shortened: as §1
Klebsiella pneumoniae [9] = assay: Antibacterial activity against Klebsiella pneumoniae at 50 ug/ml after 18 hrs by cup plate method; procedure, shortened: as §1
Bacillus subtilis [10] = assay: Antibacterial activity against Bacillus subtilis at 100 ug/ml after 18 hrs by cup plate method; details: read-out: DIZ; procedure, shortened: as §1
Escherichia coli [11] = assay: Antibacterial activity against Escherichia coli at 50 ug/ml after 18 hrs by cup plate method; procedure, shortened: as §1
[12] = tested on: Mycobacterium tuberculosis; assay: Antimycobacterial activity against Mycobacterium tuberculosis H37Rv after 3 to 4 weeks by broth microdilution assay
Procedure, shortened: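 MIC by broth microdilution on compounds active in a single-concentration primary screen. Plates incubated 3–4 weeks at 37 °C in a CO₂ incubator. Wells read visually for absence of growth turbidity.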

Pseudomonas aeruginosa [13] = assay: Antibacterial activity against Pseudomonas aeruginosa at 50 ug/ml after 18 hrs by cup plate method; procedure, shortened: as §1
[14] = tested on: Staphylococcus epidermidis; assay: Antibacterial activity against Staphylococcus epidermidis at 100 ug/ml after 18 hrs by cup plate method; details: read-out: DIZ; procedure, shortened: as §1
Escherichia coli [15] = assay: Antibacterial activity against Escherichia coli at 100 ug/ml after 18 hrs by cup plate method; details: read-out: DIZ; procedure, shortened: as §1

Structure (SMILES) | zone of inhibition at 100 µg/mL (Klebsiella pneumoniae [1]) | zone of inhibition at 50 µg/mL (Staphylococcus aureus [2]) | diameter of the inhibition zone (DIZ) (Bacillus subtilis [3]) | diameter of the inhibition zone (DIZ) [4] | inhibition zone (IZ) (Candida albicans [5]) | zone of inhibition at 100 µg/mL (Candida albicans [6]) | zone of inhibition at 100 µg/mL (Pseudomonas aeruginosa [7]) | zone of inhibition at 100 µg/mL (Staphylococcus aureus [8]) | diameter of the inhibition zone (DIZ) (Klebsiella pneumoniae [9]) | zone of inhibition at 100 µg/mL (Bacillus subtilis [10]) | diameter of the inhibition zone (DIZ) (Escherichia coli [11]) | MIC [12] | diameter of the inhibition zone (DIZ) (Pseudomonas aeruginosa [13]) | zone of inhibition at 100 µg/mL [14] | zone of inhibition at 100 µg/mL (Escherichia coli [15]) | zone of inhibition at 50 µg/mL [4] | diameter of the inhibition zone (DIZ) (Staphylococcus aureus [2]) | zone of inhibition at 50 µg/mL (Candida albicans [5]; MTCC 227, 48 h, read-out: IZ) | zone of inhibition at 50 µg/mL (Escherichia coli [11]; read-out: DIZ) | zone of inhibition at 50 µg/mL (Pseudomonas aeruginosa [13]; read-out: DIZ)
O=[N+]([O-])c1ccc(CN2CCN(C3=NS(=O)(=O)c4ccccc4N3c3ccccc3)CC2)s1 | 13 mm | 9 mm | inactive | inactive | inactive | 12 mm | 12 mm | 12 mm | inactive | 14 mm | inactive | > 16 µg/mL | inactive | 14 mm | 16 mm |  |  |  |  | 
CN1C(N2CCN(Cc3ccc([N+](=O)[O-])s3)CC2)=NS(=O)(=O)c2ccccc21 | 12 mm | 10 mm | inactive |  | inactive | 17 mm | 13 mm | 12 mm | inactive | 18 mm | inactive | > 16 µg/mL | inactive | 16 mm | 16 mm | 14 mm |  |  |  | 
O=C(c1ccc([N+](=O)[O-])o1)N1CCN(C2=NS(=O)(=O)c3ccccc3N2c2ccccc2)CC1 | 11 mm |  | inactive |  |  | 17 mm | 16 mm | 15 mm | inactive | 19 mm |  | > 16 µg/mL |  | 17 mm | 20 mm | 10 mm | inactive | 10 mm | 10 mm | 10 mm
